≈ marks a conversion by molar mass, not a printed value.
Experiments:
PXR (NR1I2) = target: T1, PXR (NR1I2) (Homo sapiens, UniProt O75469); assay: Induction of human PXR at 10 uM relative to control; assay type: ADME; details: read-out: Activity
T1 sequence (O75469 whole entry): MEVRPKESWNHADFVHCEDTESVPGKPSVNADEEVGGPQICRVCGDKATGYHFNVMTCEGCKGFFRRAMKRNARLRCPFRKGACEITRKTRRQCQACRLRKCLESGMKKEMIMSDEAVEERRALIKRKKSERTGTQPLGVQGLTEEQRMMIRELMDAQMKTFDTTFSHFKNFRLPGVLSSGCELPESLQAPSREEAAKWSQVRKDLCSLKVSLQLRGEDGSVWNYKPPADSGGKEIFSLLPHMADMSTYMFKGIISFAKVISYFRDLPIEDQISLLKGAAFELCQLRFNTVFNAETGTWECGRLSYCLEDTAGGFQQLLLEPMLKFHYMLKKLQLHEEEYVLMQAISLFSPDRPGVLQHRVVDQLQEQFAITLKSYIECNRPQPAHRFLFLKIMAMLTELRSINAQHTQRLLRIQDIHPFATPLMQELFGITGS
Method in brief: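 Human PXR activation as an indirect measure of CYP3A4 induction, at 10 μM, expressed as % of rifampicin control activation.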

[1] = AUC (0 to 24 hrs) in rat assessed as NOAEL at 200 mg/kg/day, po administered as repeated dose for 13 days; assay type: ADME, organism-based; design: route oral, time 13 day, dose 200 mg/kg/day; details: in vivo
[2] = Cmax in mouse assessed as NOAEL at 200 mg/kg/day, po administered as repeated dose for 13 days; assay type: ADME, organism-based; design: route oral, dose 200 mg/kg/day, time 13 day; details: in vivo
[3] = Stability in human liver microsomes assessed as extraction ratio; assay type: ADME, Microsome; details: read-out: ERH
Method in brief: (§1)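 Metabolic stability in human or rat liver microsomes, expressed as extraction ratios.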

[4] = target: T2, Orexin/Hypocretin receptor type 1 (Homo sapiens, UniProt O43613); assay: Binding affinity to human […]
T2 sequence (O43613 whole entry): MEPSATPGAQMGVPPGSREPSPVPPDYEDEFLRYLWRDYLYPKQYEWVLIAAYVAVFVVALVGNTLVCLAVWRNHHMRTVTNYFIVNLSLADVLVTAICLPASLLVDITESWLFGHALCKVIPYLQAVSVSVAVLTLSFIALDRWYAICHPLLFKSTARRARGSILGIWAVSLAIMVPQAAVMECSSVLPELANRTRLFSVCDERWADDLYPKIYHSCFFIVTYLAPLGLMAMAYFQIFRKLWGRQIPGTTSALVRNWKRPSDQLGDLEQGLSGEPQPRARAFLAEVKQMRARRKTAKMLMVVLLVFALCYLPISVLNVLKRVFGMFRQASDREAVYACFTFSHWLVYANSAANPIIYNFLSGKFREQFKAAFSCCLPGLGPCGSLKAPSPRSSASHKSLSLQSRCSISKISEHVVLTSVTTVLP

[5] = Stability in rat liver microsomes assessed as extraction ratio; assay type: ADME, Microsome; details: read-out: ERH; method in brief: as §1
[6] = Ex vivo receptor occupancy at OX1R in Sprague-Dawley rat brain tenia tecta using [3H]SB-674042 labelling at 10 mg/kg, po measured after 0.5 hrs by autoradiography; assay type: functional
Method in brief: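 Rats received a single oral dose, and OX1R occupancy was measured by ex vivo binding autoradiography in brain tenia tecta sections at 0.5, 2 and 6 h after dosing. Occupancy is expressed as percent. Brain and plasma drug levels (ng/mL) were also sampled at the 0.5 h time point.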

[7] = Drug concentration in Sprague-Dawley rat brain at 30 mg/kg, po after 0.5 hrs by LC-MS/MS analysis; assay type: ADME, organism-based; details: read-out: Ct
Method in brief: (§2)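 Brain and plasma levels (ng/mL) sampled 0.5 h after oral dosing at 10 or 30 mg/kg, alongside the ex vivo tenia tecta occupancy study.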

[8] = Stability in dog liver microsomes assessed as extraction ratio; assay type: ADME, Canis lupus familiaris, Microsome; details: read-out: ERH
[9] = Protein binding in human plasma assessed as free fraction; assay type: ADME, cell-free
[10] = Protein binding in rat plasma assessed as free fraction; assay type: ADME, cell-free
[11] = Protein binding in dog plasma assessed as free fraction; assay type: ADME, cell-free, Canis lupus familiaris
[12] = Permeability across basolateral to apical side in MDCK cells; assay type: ADME, cell-based, Canis lupus familiaris; details: dog
[13] = Ex vivo receptor occupancy at OX1R in po dosed rat tenia tecta after 60 mins; assay type: functional, organism-based; details: 1 h
[14] = Oral bioavailability in mouse at 5 mg/kg; assay type: ADME, organism-based; details: in vivo
[15] = Oral bioavailability in rat at 5 mg/kg; assay type: ADME, organism-based; details: in vivo
[16] = Cmax in rat assessed as NOAEL at 250 mg/kg, po administered as repeated dose for 5 days; assay type: ADME, organism-based; design: route oral, dose 250 mg/kg, time 5 day; details: in vivo
[17] = Oral bioavailability in dog at […]; assay type: ADME, organism-based, Canis lupus familiaris; details: in vivo, dose 2.5 mg/kg
[18] = Clearance in rat at 1 mg/kg, iv and 5 mg/kg, po; assay type: ADME, organism-based; details: in vivo
[19] = Clearance in dog at 0.5 mg/kg, iv and […], po; assay type: ADME, organism-based, Canis lupus familiaris; details: in vivo, dose 2.5 mg/kg
[20] = Cmax in rat at 1 mg/kg, iv and 5 mg/kg, po; assay type: ADME, organism-based; design: dose 5 mg/kg; details: in vivo
[21] = Cmax in dog at 0.5 mg/kg, iv and […], po; assay type: ADME, organism-based, Canis lupus familiaris; design: dose 2.5 mg/kg; details: in vivo
[22] = Volume of distribution at steady state in dog at 0.5 mg/kg, iv and […], po; assay type: ADME, organism-based, Canis lupus familiaris; details: in vivo, dose 2.5 mg/kg, read-out: Vdss
[23] = Oral bioavailability in primate at 5 mg/kg; assay type: ADME, organism-based; details: primates, in vivo
[24] = Clearance in primate; assay type: ADME; details: primates
[25] = Cmax in primate; assay type: ADME; details: primates
[26] = AUC (0 to 24 hrs) in mouse assessed as NOAEL at 200 mg/kg/day, po administered as repeated dose for 13 days; assay type: ADME, organism-based; design: route oral, dose 200 mg/kg/day, time 13 day; details: in vivo
[27] = Cmax in dog assessed as NOAEL at 25 mg/kg, po administered for 6 days; assay type: ADME, organism-based, Canis lupus familiaris; design: route oral, dose 25 mg/kg, time 6 day; details: in vivo
Method in brief: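 Six-day dog toxicology study with oral dosing; NOAEL-level Cmax; exposures compared between sexes and between day 0 and day 5.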

[28] = Drug concentration in Sprague-Dawley rat brain at 10 mg/kg, po after 0.5 hrs by LC-MS/MS analysis; assay type: ADME, organism-based; details: read-out: Ct; method in brief: as §2
[29] = Drug concentration in Sprague-Dawley rat plasma at 10 mg/kg, po after 0.5 hrs by LC-MS/MS analysis; assay type: ADME, organism-based; method in brief: as §2
[30] = Cmax in human at 50 mg/day; assay type: ADME; design: dose 50 mg
[31] = Cmax in rat assessed as NOAEL at 200 mg/kg/day, po administered as repeated dose for 6 days; assay type: ADME, organism-based; design: route oral, dose 200 mg/kg/day, time 6 day; details: in vivo
[32] = AUC (0 to 24 hrs) in rat assessed as NOAEL at 200 mg/kg/day, po administered as repeated dose for 6 days; assay type: ADME, organism-based; design: route oral, time 6 day, dose 200 mg/kg/day; details: in vivo
[33] = […] clearance in dog at 0.5 mg/kg, iv and […], po; assay type: ADME, organism-based, Canis lupus familiaris; details: in vivo, dose 2.5 mg/kg
[34] = […] clearance in nonhuman primate; assay type: ADME; details: primates
[35] = Cmax in rat assessed as NOAEL at 200 mg/kg/day, po measured after immediately administered; assay type: ADME, organism-based; design: route oral, dose 200 mg/kg/day, time 13 day; details: in vivo
[36] = Cmax in mouse assessed as NOAEL at 200 mg/kg/day, po measured after immediately administered; assay type: ADME, organism-based; design: route oral, time 13 day, dose 200 mg/kg/day; details: in vivo
[37] = AUC (0 to 24 hrs) in rat assessed as NOAEL at 200 mg/kg/day, po measured after immediately administered; assay type: ADME, organism-based; design: route oral, time 13 day, dose 200 mg/kg/day; details: in vivo
[38] = AUC (0 to 24 hrs) in mouse assessed as NOAEL at 200 mg/kg/day, po measured after immediately administered; assay type: ADME, organism-based; design: route oral, dose 200 mg/kg/day, time 13 day; details: in vivo

O=C(c1cccc(F)c1-c1ncccn1)N1[C@@H]2CC[C@H]1[C@H](Nc1cnc(C(F)(F)F)cn1)C2
activity at 10 µM (PXR (NR1I2)): 29%
AUC at 312 h [1]: 36200 ng·h/mL
Cmax [2]: 24800 ng/mL
hepatic extraction ratio [3]: < 0.3
Ki [4]: 16 nM
hepatic extraction ratio [5]: 0.31
Activity [6]: 70%
concentration at 0.5 h [7]: 687 ng/mL
hepatic extraction ratio [8]: < 0.3
fraction unbound [9]: 0.2
fraction unbound [10]: 0.23
fraction unbound [11]: 0.21
Papp B→A [12]: 64.4 ×10⁻⁶ cm/s
EC50 [13]: 0.085 µg/mL (≈ 0.185 µM)
ED50 ([13]; po, time 60 min): 1.3 mg/kg
bioavailability [14]: 58%
bioavailability [15]: 119%
Cmax [16]: 15000 ng/mL
bioavailability [17]: 48%
clearance [18]: 17 mL/min/kg
clearance [19]: 0.9 mL/min/kg
Cmax [20]: 1370 ng/mL
Cmax [21]: 2240 ng/mL
Vd [22]: 0.6 L/kg
bioavailability [23]: 22%
clearance [24]: 14 mL/min/kg
Cmax [25]: 349 ng/mL
AUC at 312 h [26]: 84100 ng·h/mL
Cmax [27]: 15100 ng/mL
concentration at 0.5 h [28]: 188 ng/mL
concentration at 0.5 h [29]: 1190 ng/mL
Cmax [30]: 537 ng/mL
Cmax [31]: 8800 ng/mL
AUC at 144 h [32]: 62000 ng·h/mL
clearance [33]: 4.8 mL/min/kg
CLint scaled [34]: 13 mL/min/kg
Cmax [35]: 30900 ng/mL
Cmax [36]: 32900 ng/mL
AUC at 312 h [37]: 386000 ng·h/mL
AUC at 312 h [38]: 225000 ng·h/mL
